Consider one compound from ChEMBL document CHEMBL1139384, “First Cdc7 kinase inhibitors: pyrrolopyridinones as potent and orally active antitumor agents. 2. Lead discovery” (J Med Chem, 2009).

Series [1] is described as follows: Antiproliferative activity against human NCI-H929 cells after 72 hrs by luciferase based assay. The series is classed as functional, cell-based. Particulars: NCI-H929, 72 h. In outline:
(§1)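 Cells seeded at 2500–5000/well in complete medium (RPMI1640, McCoy's or DMEM with 10% FCS, by line); compound added after 24 h, 72 h at 37 °C, 5% CO2.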

The test system of the next series is NHDF. Kind of series: Antiproliferative activity against human NHDF cells after 72 hrs by luciferase based assay. The series is classed as cell-based.
A further series concerns MCF7. Kind of series: Antiproliferative activity against human MCF7 cells after 72 hrs by luciferase based assay. The series is classed as functional, cell-based. Particulars: MCF7, 72 h.
Series [2] concerns A2780. Kind of series: Antiproliferative activity against human A2780 cells after 72 hrs by luciferase based assay. The series is classed as functional, cell-based. The note with it: Homo sapiens, A2780, 72 h.
Another series has as its system Rattus norvegicus. Kind of series: Antitumor activity against DMBA-induced mammary carcinoma in CD OFA rat assessed as duration of tumor stabilization maintenance at 20 mg/kg, po administered for 10 days. The series is classed as functional. Put shortly: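 DMBA tumors induced in female CD OFA rats by single intragastric 20 mg DMBA in sesame oil; after about 50 days, rats with a mammary tumor of at least 1 cm given 20 mg/kg orally twice daily for 10 days in glucose solution, or vehicle; 10 per group; tumor volume by Vernier calipers.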

Another series concerns OPM-2. Kind of series: Antiproliferative activity against human OPM2 cells after 72 hrs by luciferase based assay. Particulars: OPM-2, 72 h. The series is classed as functional, cell-based. In outline: as §1
Series [3] deals with A2780. Kind of series: Antitumor activity against human A2780 cells xenografted in CDI nu/nu mouse assessed as tumor growth inhibition at 60 mg/kg, po administered for 10 days. The series is classed as functional. Particulars: A2780, 240 h, read-out: TGI.
A further series deals with SW48. Kind of series: Antiproliferative activity against human SW48 cells after 72 hrs by luciferase based assay. The series is classed as functional, cell-based. Particulars: SW48, 72 h. In outline:
as §1

A short description of series [4]: Antiproliferative activity against human […] cells after 72 hrs by luciferase based assay. The series is classed as functional, cell-based. Put shortly:
as §1

The test system of a further series is L-363. Kind of series: Antiproliferative activity against human L363 cells after 72 hrs by luciferase based assay. The note with it: L-363, 72 h. The series is classed as functional, cell-based. In outline: as §1
A short description of series [5]: Antiproliferative activity against human SW403 cells after 72 hrs by luciferase based assay. The series is classed as functional, cell-based. Particulars: SW-403, 72 h. In outline: as §1
A further series concerns COLO 205. Kind of series: Antiproliferative activity against human COLO205 cells after 72 hrs by luciferase based assay. The series is classed as functional, cell-based. Particulars: COLO 205, 72 h.
In another series the test system is HT-29. Kind of series: Antiproliferative activity against human HT-29 cells after 72 hrs by luciferase based assay. The series is classed as functional, cell-based. Particulars: HT-29, 72 h. Put shortly: as §1
Series [6] is described as follows: Apparent permeability by PAMPA method. The series is classed as ADME. Particulars: read-out: permeability.

As usually defined, the IC50 is the point on the concentration scale where inhibition reaches its midpoint. Read a low IC50 as higher potency.

Each structure is given as a SMILES string.

As to `O=C1NCCc2[nH]c(-c3ccncc3)cc21`, the IC50 was found to be 1800 nM in series [1]; 1600 nM in the series on NHDF; 1300 nM in the series on MCF7; 1100 nM in the series with A2780 [2]; 4500 nM in the series with OPM-2; 1200 nM with SW48. The IC50 in series [4] stood at 1000 nM; in the series on L-363, 1600 nM; in series [5], 1000 nM; in the series with COLO 205, 1500 nM; with HT-29 it was 5000 nM. Also, the Activity in the series on Rattus norvegicus was determined as 25 days. Further, the inhibition in vivo at 60 mg/kg in the series with A2780 [3] came out at 50%. In addition, the Papp in series [6] was 1.84 ×10⁻⁶ cm/s.
